Laboratory results published in ChEMBL document CHEMBL1667766, “Synthesis of elastin based peptides conjugated to benzisoxazole as a new class of potent antimicrobials--A novel approach to enhance biocompatibility” (2011).
≈ marks a conversion by molar mass, not a printed value. *1 amine or outer side, *2 acyl side, *3 side chain or, on linkers, in order; H or OH if unused. Where a SMILES comes first, the peptide text is derived from it. [ ]: non-standard residue; d: D form. The star is where a group is joined. X2 = CC(C)[C@H](N[*:1])C(=O)NC(=O)[*:2]; Boc = CC(C)(C)OC(=O)*; OcHex = C1CCC(O*)CC1

Key:
Format in all cases: functional
Staphylococcus [1] = test: Antimicrobial activity against coagulase positive Staphylococcus after 72 hrs by microdilution method
Aspergillus flavus [2] = test: Antifungal activity against Aspergillus flavus after 72 hrs by microdilution method
Fusarium oxysporum [3] = test: Antifungal activity against Fusarium oxysporum after 72 hrs by microdilution method
Escherichia coli [4] = test: Antimicrobial activity against Escherichia coli after 72 hrs by microdilution method
Xanthomonas oryzae [5] = test: Antimicrobial activity against Xanthomonas oryzae after 72 hrs by microdilution method
Aspergillus niger [6] = test: Antifungal activity against Aspergillus niger after 72 hrs by microdilution method
Klebsiella pneumoniae [7] = test: Antimicrobial activity against Klebsiella pneumoniae after 72 hrs by microdilution method
Fusarium oxysporum [8] = test: Antifungal activity against Fusarium oxysporum after 24 hrs by agar well diffusion method
Outline: (§1)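 Fungi subcultured in 25 mL nutrient broth for one day to give inoculum, then spread on solidified Sabouraud agar. Wells punched with a 6 mm cork borer and filled with 0.1 mL test solution in DMSO, prepared from a 1 mg/mL stock. Bavistin as reference, DMSO as negative control. Read-out is inhibition zone diameter (mm).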

Aspergillus flavus [9] = test: Antifungal activity against Aspergillus flavus after 24 hrs by agar well diffusion method; outline: as §1
Xanthomonas oryzae [10] = test: Antimicrobial activity against Xanthomonas oryzae after 24 hrs by agar well diffusion method
Aspergillus niger [11] = test: Antifungal activity against Aspergillus niger after 24 hrs by agar well diffusion method; outline: as §1
Klebsiella pneumoniae [12] = test: Antimicrobial activity against Klebsiella pneumoniae after 24 hrs by agar well diffusion method
Outline: (§2)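 Bacteria grown in nutrient broth at 37 °C for 24 h, subcultured in 25 mL broth at room temperature, then spread on nutrient agar. Wells (6 mm cork borer) filled with 0.1 mL test solution in DMSO, prepared from a 1 mg/mL stock. Amoxicillin as reference, DMSO as negative control. Plates kept 24 h at 37 °C; inhibition zone measured in mm.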

Escherichia coli [13] = test: Antimicrobial activity against Escherichia coli after 24 hrs by agar well diffusion method; outline: as §2
Staphylococcus [14] = test: Antimicrobial activity against coagulase positive Staphylococcus after 24 hrs by agar well diffusion method; outline: as §2

Compound | MIC (Staphylococcus [1]) | MIC (Aspergillus flavus [2]) | MIC (Fusarium oxysporum [3]) | MIC (Escherichia coli [4]) | MIC (Xanthomonas oryzae [5]) | MIC (Aspergillus niger [6]) | MIC (Klebsiella pneumoniae [7]) | inhibition zone (IZ) (Fusarium oxysporum [8]) | inhibition zone (IZ) (Aspergillus flavus [9]) | inhibition zone (IZ) (Xanthomonas oryzae [10]) | inhibition zone (IZ) (Aspergillus niger [11]) | inhibition zone (IZ) (Klebsiella pneumoniae [12]) | inhibition zone (IZ) (Escherichia coli [13]) | inhibition zone (IZ) (Staphylococcus [14])
CC(C)(C)OC(=O)N[C@@H](Cc1ccccc1)C(=O)O | > 50 µg/mL | > 50 µg/mL | > 50 µg/mL | > 50 µg/mL | > 50 µg/mL | > 50 µg/mL | > 50 µg/mL |  |  |  |  |  |  | 
N[C@@H](Cc1ccccc1)C(=O)N1CCC(c2noc3cc(F)ccc23)CC1.O=C(O)C(F)(F)F | 18 µg/mL | 22 µg/mL | 21 µg/mL | 20 µg/mL | 15 µg/mL | 18 µg/mL | 16 µg/mL | 14 mm | 11 mm | 11 mm | 16 mm | 10 mm | 14 mm | 9 mm
N[C@@H](Cc1c[nH]c2ccccc12)C(=O)N1CCC(c2noc3cc(F)ccc23)CC1.O=C(O)C(F)(F)F | 36 µg/mL | 41 µg/mL | 39 µg/mL | 38 µg/mL | 26 µg/mL | 32 µg/mL | 31 µg/mL | 7 mm | 4 mm | 6 mm | 11 mm | 5 mm | 8 mm | 4 mm
N[C@@H](Cc1ccc(O)cc1)C(=O)N1CCC(c2noc3cc(F)ccc23)CC1.O=C(O)C(F)(F)F | 39 µg/mL | 43 µg/mL | 41 µg/mL | 40 µg/mL | 29 µg/mL | 34 µg/mL | 34 µg/mL | 6 mm | 3 mm | 5 mm | 10 mm | 4 mm | 7 mm | 4 mm
CC[C@@H](C)[C@H](NC(=O)CNC(=O)CN)C(=O)N1CCC[C@H]1C(=O)N1CCC(c2noc3cc(F)ccc23)CC1.O=C(O)C(F)(F)F | 14 µg/mL | 16 µg/mL | 17 µg/mL | 15 µg/mL | 12 µg/mL | 13 µg/mL | 12 µg/mL | 18 mm | 14 mm | 15 mm | 22 mm | 14 mm | 20 mm | 12 mm
Fc1ccc2c(C3CCNCC3)noc2c1 | > 50 µg/mL | > 50 µg/mL | > 50 µg/mL | > 50 µg/mL | > 50 µg/mL | > 50 µg/mL | > 50 µg/mL | 4 mm | 2 mm | 4 mm | 3 mm | 3 mm | 3 mm | 3 mm
CC[C@@H](C)[C@H](NC(=O)CNC(=O)CNC(=O)OC(C)(C)C)C(=O)N1CCC[C@H]1C(=O)O | > 50 µg/mL | > 50 µg/mL | > 50 µg/mL | > 50 µg/mL | > 50 µg/mL | > 50 µg/mL | > 50 µg/mL |  |  |  |  |  |  | 
CC(C)(C)OC(=O)N[C@@H](Cc1c[nH]c2ccccc12)C(=O)O | > 50 µg/mL | > 50 µg/mL | > 50 µg/mL | > 50 µg/mL | > 50 µg/mL | > 50 µg/mL | > 50 µg/mL |  |  |  |  |  |  | 
CC(C)[C@H](NC(=O)CNC(=O)[C@@H]1CCCN1C(=O)[C@H](Cc1ccccc1)NC(=O)CNC(=O)[C@H](CCC(=O)OC1CCCCC1)NC(=O)CNC(=O)OC(C)(C)C)C(=O)NCC(=O)N[C@H](C(=O)N1CCC[C@H]1C(=O)NCC(=O)N[C@H](C(=O)NCC(=O)N[C@H](C(=O)N1CCC[C@H]1C(=O)NCC(=O)N[C@H](C(=O)NCC(=O)N[C@H](C(=O)N1CCC[C@H]1C(=O)NCC(=O)N[C@@H](Cc1ccccc1)C(=O)NCC(=O)N[C@@H](Cc1ccccc1)C(=O)N1CCC[C@H]1C(=O)NCC(=O)N[C@@H](Cc1ccccc1)C(=O)NCC(=O)N[C@@H](Cc1ccccc1)C(=O)N1CCC[C@H]1C(=O)O)C(C)C)C(C)C)C(C)C)C(C)C)C(C)C (Boc-GE(OcHex)GFPGVGVPGVGVPGVGVPGFGFPGFGFP-OH) | > 50 µg/mL | > 50 µg/mL | > 50 µg/mL | > 50 µg/mL | > 50 µg/mL | > 50 µg/mL | > 50 µg/mL |  |  |  |  |  |  | 
CC(C)[C@H](NC(=O)CNC(=O)[C@@H]1CCCN1C(=O)[C@H](Cc1ccccc1)NC(=O)CNC(=O)[C@H](Cc1ccccc1)NC(=O)CNC(=O)[C@@H]1CCCN1C(=O)[C@H](Cc1ccccc1)NC(=O)CNC(=O)[C@@H](NC(=O)CNC(=O)[C@@H]1CCCN1C(=O)[C@@H](NC(=O)NC(=O)[C@@H](NC(=O)CNC(=O)[C@@H]1CCCN1C(=O)[C@H](Cc1ccccc1)NC(=O)CNC(=O)[C@H](CCC(=O)OC1CCCCC1)NC(=O)CNC(=O)OC(C)(C)C)C(C)C)C(C)C)C(C)C)C(=O)NCC(=O)N[C@H](C(=O)N1CCC[C@H]1C(=O)NCC(=O)N[C@H](C(=O)NCC(=O)N[C@@H](Cc1ccccc1)C(=O)N1CCC[C@H]1C(=O)O)C(C)C)C(C)C (Boc-GE(OcHex)GFPG[X2]VPGVGFPGFGFPGVGVPGVGFP-OH) | > 50 µg/mL | > 50 µg/mL | > 50 µg/mL | > 50 µg/mL | > 50 µg/mL | > 50 µg/mL | > 50 µg/mL |  |  |  |  |  |  | 
CC(C)(C)OC(=O)NCC(=O)N[C@@H](Cc1ccccc1)C(=O)NCC(=O)N[C@@H](Cc1ccccc1)C(=O)N1CCC[C@H]1C(=O)O (Boc-GFGFP-OH) | > 50 µg/mL | > 50 µg/mL | > 50 µg/mL | > 50 µg/mL | > 50 µg/mL | > 50 µg/mL | > 50 µg/mL |  |  |  |  |  |  | 
C[C@H](NC(=O)CNC(=O)CNC(=O)OC(C)(C)C)C(=O)N1CCC[C@H]1C(=O)O (Boc-GGAP-OH) | > 50 µg/mL | > 50 µg/mL | > 50 µg/mL | > 50 µg/mL | > 50 µg/mL | > 50 µg/mL | > 50 µg/mL |  |  |  |  |  |  | 
CC(C)(C)OC(=O)NCC(=O)NCC(=O)N[C@@H](Cc1ccccc1)C(=O)N1CCC[C@H]1C(=O)O (Boc-GGFP-OH) | > 50 µg/mL | > 50 µg/mL | > 50 µg/mL | > 50 µg/mL | > 50 µg/mL | > 50 µg/mL | > 50 µg/mL |  |  |  |  |  |  | 
CC(C)[C@H](NC(=O)CNC(=O)OC(C)(C)C)C(=O)NCC(=O)N[C@H](C(=O)N1CCC[C@H]1C(=O)O)C(C)C (Boc-GVGVP-OH) | > 50 µg/mL | > 50 µg/mL | > 50 µg/mL | > 50 µg/mL | > 50 µg/mL | > 50 µg/mL | > 50 µg/mL |  |  |  |  |  |  | 
CC1(C)S[C@@H]2[C@H](NC(=O)[C@H](N)c3ccc(O)cc3)C(=O)N2[C@H]1C(=O)O [AMOXICILLIN] | 23 µg/mL (≈ 62.9 µM) |  |  | 24 µg/mL (≈ 65.7 µM) | 18 µg/mL (≈ 49.3 µM) |  | 20 µg/mL (≈ 54.7 µM) |  |  | 8 mm |  | 8 mm | 11 mm | 7 mm
COC(=O)Nc1nc2ccccc2[nH]1 [CARBENDAZIM] |  | 26 µg/mL (≈ 136 µM) | 25 µg/mL (≈ 131 µM) |  |  | 22 µg/mL (≈ 115 µM) |  | 10 mm | 7 mm |  | 12 mm |  |  | 
